≈ marks a conversion by molar mass, not a printed value.
How the values were obtained:
[1] = test system: Felis catus; experiment: Effective dose for lowering blood pressure in anesthetized cat when administered intravenously; assay type: functional; settings: iv
Procedure, shortened: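 Cats of either sex, 3–4 kg, under ether induction and chloralose (70 mg/kg iv). Compounds in distilled water or propylene glycol were given iv via the femoral vein at 0.01–10 mg/kg. Fall in mean arterial pressure read 10 min post-dose. ED20 taken graphically from the log dose-response curve, with doses run in triplicate.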

[2] = organism: Cavia porcellus; experiment: Positive inotropic activity in spontaneously beating guinea pig atria; assay type: functional, organism-based
Procedure, shortened: (§1)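 Guinea pig atria, spontaneously beating, in Ringer solution at 32 °C gassed with 95% O2/5% CO2. Isometric force recorded at 0.5–1 g initial tension after 30 min stabilization. Compounds in water or propylene glycol given cumulatively at 0.01–30 μg/mL, with 7 min contact per dose. EC50 for a 50% force increase taken graphically from the dose-response curve, in triplicate.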

[3] = organism: Cavia porcellus; experiment: Positive inotropic activity was assessed in spontaneously beating guinea pig atria; NA=Not active; assay type: functional, organism-based; procedure, shortened: as §1

Compound: C=C[C@@]1(C)CC(=O)[C@]2(O)C3(C)C(C(O)C(OC(=O)Cn4nnc5ccccc54)[C@@]2(C)O1)C(C)(C)CC[C@@H]3O (stereo partly drawn)
- ED20 [1]: 3 mg/kg
- EC50 [2]: > 30 µg/mL

Compound: C=C[C@@]1(C)CC(=O)[C@]2(O)C3(C)C(C(OC(=O)CN4CCCC(C)C4)C(O)[C@@]2(C)O1)C(C)(C)CC[C@@H]3O.Cl (stereo partly drawn)
- ED20 [1]: 5.4 mg/kg
- EC50 [2]: > 30 µg/mL

Compound: C=C[C@@]1(C)CC(=O)[C@]2(O)C3(C)C(C(OC(=O)CCN4CCN(C)CC4)C(O)[C@@]2(C)O1)C(C)(C)CC[C@@H]3O.Cl (stereo partly drawn)
- ED20 [1]: 1.4 mg/kg
- EC50 [2]: 0.2 µg/mL

Compound: C=C[C@@]1(C)CC(=O)[C@]2(O)C3(C)C(C(O)C(OC(=O)CCN4CCN(C)CC4)[C@@]2(C)O1)C(C)(C)CC[C@@H]3O.Cl (stereo partly drawn)
- EC50 [3]: Not Active

Compound: C=C[C@@]1(C)CC(=O)[C@]2(O)C3(C)C(C(O)C(OC(=O)C(C)N4CCN(C)CC4)[C@@]2(C)O1)C(C)(C)CC[C@@H]3O.Cl (stereo partly drawn)
- ED20 [1]: 10 mg/kg
- EC50 [3]: Not Active

Compound: C=C[C@@]1(C)CC(=O)[C@]2(O)C3(C)C(C(O)C(OC(=O)Cn4c(=O)c5c(ncn5COCCOC)n(C)c4=O)[C@@]2(C)O1)C(C)(C)CC[C@@H]3O (stereo partly drawn)
- ED20 [1]: 6 mg/kg
- EC50 [2]: 2 µg/mL (≈ 3.02 µM)

Compound: C=C[C@@]1(C)CC(=O)[C@]2(O)C3(C)C(C(O)C(OC(=O)CN4CCC(O)CC4)[C@@]2(C)O1)C(C)(C)CC[C@@H]3O.Cl (stereo partly drawn)
- ED20 [1]: 3 mg/kg
- EC50 [2]: > 30 µg/mL

Compound: C=C[C@@]1(C)CC(=O)[C@]2(O)C3(C)C(C(O)C(OC(=O)CCCCCCCCCCCN4CCOCC4)[C@@]2(C)O1)C(C)(C)CC[C@@H]3O.Cl (stereo partly drawn)
- ED20 [1]: 1.6 mg/kg
- EC50 [3]: Not Active

Compound: C=C[C@@]1(C)CC(=O)[C@]2(O)C3(C)C(C(O)C(OC(=O)CNC(C)(C)C)[C@@]2(C)O1)C(C)(C)CC[C@@H]3O.Cl (stereo partly drawn)
- ED20 [1]: 1 mg/kg
- EC50 [2]: > 30 µg/mL

Compound: C=C[C@@]1(C)CC(=O)[C@]2(O)C3(C)C(C(O)C(OC(=O)CN4CCC(C)CC4)[C@@]2(C)O1)C(C)(C)CC[C@@H]3O.Cl (stereo partly drawn)
- ED20 [1]: 10 mg/kg
- EC50 [2]: > 30 µg/mL

Compound: C=C[C@@]1(C)CC(=O)[C@]2(O)C3(C)C(C(OC(=O)Cn4cnc5c4c(=O)n(C)c(=O)n5C)C(O)[C@@]2(C)O1)C(C)(C)CC[C@@H]3O (stereo partly drawn)
- ED20 [1]: 4.5 mg/kg
- EC50 [2]: 3 µg/mL (≈ 5.1 µM)

Compound: C=C[C@@]1(C)CC(=O)[C@]2(O)C3(C)C(C(O)C(OC(=O)C(C)Nc4ccccc4)[C@@]2(C)O1)C(C)(C)CC[C@@H]3O (stereo partly drawn)
- ED20 [1]: 3 mg/kg
- EC50 [3]: Not Active

Compound: C=C[C@@]1(C)CC(=O)[C@]2(O)C3(C)C(C(OC(=O)CCCN4CCOCC4)C(O)[C@@]2(C)O1)C(C)(C)CC[C@@H]3O.Cl (stereo partly drawn)
- ED20 [1]: 2 mg/kg
- EC50 [3]: Not Active

Compound: C=C[C@@]1(C)CC(=O)[C@]2(O)C3(C)C(C(O)C(OC(=O)CCN4CCCCC4)[C@@]2(C)O1)C(C)(C)CC[C@@H]3O.Cl (stereo partly drawn)
- EC50 [2]: 1 µg/mL

Compound: C=C[C@@]1(C)CC(=O)[C@]2(O)C3(C)C(C(OC(=O)CN4CCN(C)CC4)C(O)[C@@]2(C)O1)C(C)(C)CC[C@@H]3O.Cl (stereo partly drawn)
- ED20 [1]: 1.3 mg/kg
- EC50 [2]: 30 µg/mL

Compound: C=C[C@@]1(C)CC(=O)[C@]2(O)C3(C)C(C(OC(=O)C(C)N4CCOCC4)C(O)[C@@]2(C)O1)C(C)(C)CC[C@@H]3O.Cl (stereo partly drawn)
- ED20 [1]: 3 mg/kg
- EC50 [2]: > 30 µg/mL

Compound: C=C[C@@]1(C)CC(=O)[C@]2(O)C3(C)C(C(OC(=O)CCCCN4CCCCC4)C(O)[C@@]2(C)O1)C(C)(C)CC[C@@H]3O.Cl (stereo partly drawn)
- ED20 [1]: 1 mg/kg
- EC50 [2]: > 30 µg/mL

Compound: C=C[C@@]1(C)CC(=O)[C@]2(O)C3(C)C(C(O)C(OC(=O)CN(CC)CC)[C@@]2(C)O1)C(C)(C)CC[C@@H]3O.Cl (stereo partly drawn)
- ED20 [1]: 2 mg/kg
- EC50 [2]: 10 µg/mL

Compound: C=C[C@@]1(C)CC(=O)[C@]2(O)C3(C)C(C(O)C(OC(=O)Cn4cnc5c4c(=O)n(C)c(=O)n5C)[C@@]2(C)O1)C(C)(C)CC[C@@H]3O (stereo partly drawn)
- ED20 [1]: 3 mg/kg
- EC50 [2]: 0.74 µg/mL (≈ 1.26 µM)

Compound: C=C[C@@]1(C)CC(=O)[C@]2(O)C3(C)C(C(O)C(OC(=O)C(C)N4CCCCC4)[C@@]2(C)O1)C(C)(C)CC[C@@H]3O (stereo partly drawn)
- ED20 [1]: 4.5 mg/kg
- EC50 [2]: > 30 µg/mL

Compound: C=C[C@@]1(C)CC(=O)[C@]2(O)C3(C)C(C(O)C(OC(=O)CCCN4CCCCC4)[C@@]2(C)O1)C(C)(C)CC[C@@H]3O.Cl (stereo partly drawn)
- ED20 [1]: 0.3 mg/kg
- EC50 [2]: > 30 µg/mL

Compound: Nc1cc(N2CCCCC2)nc(N)[n+]1[O-] [MINOXIDIL]
- ED20 [1]: 0.9 mg/kg

Compound: C=C[C@@]1(C)CC(=O)[C@]2(O)C3(C)C(C(OC(=O)CN(C)C4CCCCC4)C(O)[C@@]2(C)O1)C(C)(C)CC[C@@H]3O.ClC(Cl)Cl (stereo partly drawn)
- ED20 [1]: 3.5 mg/kg
- EC50 [3]: Not Active

Compound: C=C[C@@]1(C)CC(=O)[C@]2(O)C3(C)C(C(O)C(OC(=O)CN4CCCC4)[C@@]2(C)O1)C(C)(C)CC[C@@H]3O.Cl (stereo partly drawn)
- ED20 [1]: 4 mg/kg
- EC50 [2]: 1.8 µg/mL

Compound: C=C[C@@]1(C)CC(=O)[C@]2(O)C3(C)C(C(O)C(OC(=O)CN4CCSCC4)[C@@]2(C)O1)C(C)(C)CC[C@@H]3O.Cl (stereo partly drawn)
- ED20 [1]: 3 mg/kg
- EC50 [2]: > 30 µg/mL

Compound: C=C[C@@]1(C)CC(=O)[C@]2(O)C3(C)C(C(OC(=O)CN4CCCC4)C(O)[C@@]2(C)O1)C(C)(C)CC[C@@H]3O.Cl (stereo partly drawn)
- ED20 [1]: 1 mg/kg
- EC50 [2]: 3 µg/mL

Compound: C=C[C@@]1(C)CC(=O)[C@]2(O)C3(C)C(C(OC(=O)C(C)N4CCN(C)CC4)C(O)[C@@]2(C)O1)C(C)(C)CC[C@@H]3O.Cl (stereo partly drawn)
- ED20 [1]: 3 mg/kg
- EC50 [3]: Not Active

Compound: C=C[C@@]1(C)CC(=O)[C@]2(O)C3(C)C(C(O)C(OC(=O)CCCN4CCN(C)CC4)[C@@]2(C)O1)C(C)(C)CC[C@@H]3O.Cl (stereo partly drawn)
- ED20 [1]: 0.8 mg/kg
- EC50 [3]: Not Active

Compound: C=C[C@@]1(C)CC(=O)[C@]2(O)C3(C)C(C(O)C(OC(=O)C(C)n4cnc5c4c(=O)n(C)c(=O)n5C)[C@@]2(C)O1)C(C)(C)CC[C@@H]3O (stereo partly drawn)
- ED20 [1]: 5 mg/kg
- EC50 [2]: 0.9 µg/mL (≈ 1.49 µM)

Compound: C=C[C@@]1(C)CC(=O)[C@]2(O)C3(C)C(C(O)C(OC(=O)CN4CCC(NC(=O)c5ccccc5)CC4)[C@@]2(C)O1)C(C)(C)CC[C@@H]3O (stereo partly drawn)
- ED20 [1]: 3 mg/kg
- EC50 [3]: Not Active

Compound: C=C[C@@]1(C)CC(=O)[C@]2(O)C3(C)C(C(O)C(OC(=O)CCN4CCOCC4)[C@@]2(C)O1)C(C)(C)CC[C@@H]3O.Cl (stereo partly drawn)
- EC50 [3]: Not Active

Compound: C=C[C@@]1(C)CC(=O)[C@]2(O)C3(C)C(C(O)C(OC(=O)C(C)(C)N4CCOCC4)[C@@]2(C)O1)C(C)(C)CC[C@@H]3O.Cl (stereo partly drawn)
- ED20 [1]: 1.8 mg/kg
- EC50 [2]: 3 µg/mL

Compound: C=C[C@@]1(C)CC(=O)[C@]2(O)C3(C)C(C(OC(=O)CN4CCC(NC(=O)c5ccccc5)CC4)C(O)[C@@]2(C)O1)C(C)(C)CC[C@@H]3O (stereo partly drawn)
- ED20 [1]: 4 mg/kg
- EC50 [2]: 1.2 µg/mL (≈ 1.96 µM)

Compound: C=C[C@@]1(C)CC(=O)[C@]2(O)C3(C)C(C(OC(=O)C(C)Nc4ccccc4)C(O)[C@@]2(C)O1)C(C)(C)CC[C@@H]3O.Cl (stereo partly drawn)
- ED20 [1]: 6.2 mg/kg
- EC50 [3]: Not Active

Compound: CC(CCc1ccc(O)cc1)NCCc1ccc(O)c(O)c1 (stereo not drawn) [DOBUTAMINE]
- EC50 [2]: 0.3 µg/mL (≈ 0.995 µM)

Compound: C=C[C@@]1(C)CC(=O)[C@]2(O)C3(C)C(C(OC(=O)CN4CCSCC4)C(O)[C@@]2(C)O1)C(C)(C)CC[C@@H]3O.Cl (stereo partly drawn)
- ED20 [1]: 5 mg/kg
- EC50 [2]: 1.5 µg/mL

Compound: C=C[C@@]1(C)CC(=O)[C@]2(O)C3(C)C(C(O)C(OC(=O)CN4CCCC(C)C4)[C@@]2(C)O1)C(C)(C)CC[C@@H]3O.Cl (stereo partly drawn)
- ED20 [1]: 10 mg/kg
- EC50 [2]: > 30 µg/mL

Compound: C=C[C@@]1(C)CC(=O)[C@]2(O)C3(C)C(C(O)C(OC(=O)CNc4ccccc4)[C@@]2(C)O1)C(C)(C)CC[C@@H]3O (stereo partly drawn)
- ED20 [1]: 2 mg/kg
- EC50 [2]: > 10 µg/mL

Compound: C=C[C@@]1(C)CC(=O)[C@]2(O)C3(C)C(C(O)C(OC(=O)Cn4cc(C(=O)OCC)c(=O)c5ccc(C(F)(F)F)cc54)[C@@]2(C)O1)C(C)(C)CC[C@@H]3O (stereo partly drawn)
- EC50 [3]: Not Active

Compound: C=C[C@@]1(C)CC(=O)[C@]2(O)C3(C)C(C(OC(=O)CN4CCC(O)(c5ccccc5)CC4)C(O)[C@@]2(C)O1)C(C)(C)CC[C@@H]3O (stereo partly drawn)
- ED20 [1]: 5 mg/kg
- EC50 [2]: 3 µg/mL (≈ 5.12 µM)

Compound: C=C[C@@]1(C)CC(=O)[C@]2(O)C3(C)C(C(O)C(OC(=O)CN4CCCCC4)[C@@]2(C)O1)C(C)(C)CC[C@@H]3O.Cl (stereo partly drawn)
- ED20 [1]: 10 mg/kg
- EC50 [2]: > 30 µg/mL

Compound: C=C[C@@]1(C)CC(=O)[C@]2(O)C3(C)C(C(O)C(OC(=O)CN4CCN(C)CC4)[C@@]2(C)O1)C(C)(C)CC[C@@H]3O.Cl (stereo partly drawn)
- ED20 [1]: 0.9 mg/kg
- EC50 [2]: > 30 µg/mL

Compound: C=C[C@@]1(C)CC(=O)[C@]2(O)C3(C)C(C(O)C(OC(=O)CCCCN4CCCCC4)[C@@]2(C)O1)C(C)(C)CC[C@@H]3O.Cl (stereo partly drawn)
- ED20 [1]: 1 mg/kg
- EC50 [2]: 30 µg/mL

Compound: C=C[C@@]1(C)CC(=O)[C@]2(O)C3(C)C(C(OC(=O)CN4CCCCCC4)C(O)[C@@]2(C)O1)C(C)(C)CC[C@@H]3O.Cl (stereo partly drawn)
- ED20 [1]: 1 mg/kg
- EC50 [2]: 1.9 µg/mL

Compound: C=C[C@@]1(C)CC(=O)[C@]2(O)C3(C)C(C(OC(=O)CNCc4ccccc4)C(O)[C@@]2(C)O1)C(C)(C)CC[C@@H]3O.Cl (stereo partly drawn)
- ED20 [1]: 3.5 mg/kg
- EC50 [2]: 10 µg/mL

Compound: C=C[C@@]1(C)CC(=O)[C@]2(O)C3(C)C(C(O)C(OC(=O)CCCN4CCOCC4)[C@@]2(C)O1)C(C)(C)CC[C@@H]3O.Cl (stereo partly drawn)
- ED20 [1]: 1.8 mg/kg
- EC50 [2]: 10 µg/mL

Compound: C=C[C@@]1(C)CC(=O)[C@]2(O)C3(C)C(C(O)C(OC(=O)CCN4C(=O)c5ccccc5C4=O)[C@@]2(C)O1)C(C)(C)CC[C@@H]3O (stereo partly drawn)
- ED20 [1]: 10 mg/kg
- EC50 [2]: > 30 µg/mL

From ChEMBL document CHEMBL1123969, “Cardiovascular effects of new water-soluble derivatives of forskolin” (J Med Chem, 1988)
